Values belong to the molecule of their own block, whether it stands above or below them. Activity calls are given as the source filed them. The calls are words filed in the database; no cut-off is given here.
Columns and labels:
[1] = target: T1, Protein cereblon/Cyclin-dependent kinase 9 (Homo sapiens) (UniProt P50750+Q96SW2); test: Protac activity at CRBN/CDK9 in AR-negative human PC3 cells assessed as induction of CDK9 protein degradation at 1 uM after 12 hrs by Western blot analysis; assay type: cell-based; settings: PC-3
Outline: (§1)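 PC-3 cells (DMEM/F12 1:1, 10% FBS, 1% pen/strep, 37 °C, 5% CO2) plated at 5 × 10^5 per well, exposed to compound for 12 h. RIPA lysates with protease inhibitors; 50 µg total protein run on 10% SDS-PAGE, transferred to PVDF, blocked in 5% milk/TBS-T. Probed with anti-CDK9 (1/1000), β-tubulin loading control, HRP secondary, chemiluminescence; bands scored as degradation detected or not.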

PC-3 = test: Antiproliferative activity against AR-negative human PC3 cells assessed as reduction in cell viability after 5 days by CCK8 assay; assay type: functional, cell-based; settings: PC-3, 120 h
Outline: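 Cells seeded at 3 × 10^3 per well for 24 h, then dosed in 10-point, 3-fold serial dilution from 10 µM. CCK-8 added after 5 days, 4 h at 37 °C, absorbance at 450 nm. IC50 averaged from three separate determinations (at least two independent runs, duplicate wells). PC-3 grown in DMEM/F12 (1:1), LO2 in RPMI 1640, both with 10% FBS.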

[2] = target: T1, Protein cereblon/Cyclin-dependent kinase 9 (Homo sapiens); test: Protac activity at CRBN/CDK9 in AR-negative human PC3 cells assessed as induction of CDK9 protein degradation at 30 uM after 12 hrs by Western blot analysis; assay type: cell-based; settings: PC-3; outline: as §1
[3] = target: T2, Protein cereblon/Cyclin-dependent kinase 2 (Homo sapiens) (UniProt P24941+Q96SW2); test: Protac activity at CRBN/CDK2 in AR-negative human PC3 cells assessed as CDK2 degradation at 1 uM preincubated with AT-7519 for 2 hrs and measured after 8 hrs by Western blot analysis; settings: PC-3
[4] = target: T2, Protein cereblon/Cyclin-dependent kinase 2 (Homo sapiens); test: Protac activity at CRBN/CDK2 in AR-negative human PC3 cells assessed as induction of CDK2 protein degradation at 1 uM after 12 hrs by Western blot analysis; assay type: cell-based; settings: PC-3
Outline: (§2)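 PC-3 cells (5 × 10^5 per well) treated 12 h at single concentrations (50 nM, 500 nM, 1, 5 or 30 µM). RIPA lysates (50 µg) run on 10% SDS-PAGE and immunoblotted for CDK2, CDK5, CDK9 with β-tubulin loading control, then detected by chemiluminescence. Band intensities quantified densitometrically.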

[5] = target: T2, Protein cereblon/Cyclin-dependent kinase 2 (Homo sapiens); test: Protac activity at CRBN/CDK2 in AR-negative human PC3 cells assessed as CDK2 degradation at 1 uM preincubated with pomalidomide for 2 hrs and measured after 8 hrs by Western blot analysis; assay type: cell-based; settings: PC-3
Outline: (§3)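 PC-3 cells pretreated 2 h with 10 µM DMSO, AT-7519, pomalidomide or MG-132, then degrader at 1 µM for 8 h. CDK2 immunoblotted against β-tubulin loading control, with 50 µg protein per lane on 10% SDS-PAGE and ECL detection.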

[6] = target: Protein cereblon/Cyclin-dependent kinase 5 (Homo sapiens) (UniProt Q00535+Q96SW2); test: Protac activity at CRBN/CDK5 in AR-negative human PC3 cells assessed as induction of CDK5 protein degradation at 1 uM after 12 hrs by Western blot analysis; assay type: cell-based; settings: PC-3; outline: as §2
[7] = target: T2, Protein cereblon/Cyclin-dependent kinase 2 (Homo sapiens); test: Protac activity at CRBN/CDK2 in AR-negative human PC3 cells assessed as CDK2 degradation at 1 uM preincubated with proteasome inhibitor MG132 for 2 hrs and measured after 8 hrs by Western blot analysis; assay type: cell-based; settings: PC-3; outline: as §3
[8] = target: T1, Protein cereblon/Cyclin-dependent kinase 9 (Homo sapiens); test: Protac activity at CRBN/CDK9 in AR-negative human PC3 cells assessed as induction of CDK9 protein degradation at 5 uM after 12 hrs by Western blot analysis; assay type: cell-based; settings: PC-3; outline: as §1
[9] = target: T3, Protein cereblon/Cyclin-dependent kinase 2/Cyclin-dependent kinase 9 (Homo sapiens, UniProt P24941+P50750+Q96SW2); test: Protac activity at CRBN/CDK2/CDK9 in AR-negative human PC3 cells assessed as CDK2 degradation at 10^-1 to 10^3 nM after 12 hrs by Western blot analysis; assay type: cell-based; settings: PC-3
[10] = target: T3, Protein cereblon/Cyclin-dependent kinase 2/Cyclin-dependent kinase 9; test: Protac activity at CRBN/CDK2/CDK9 in AR-negative human PC3 cells assessed as CDK9 degradation at 10^-1 to 10^3 nM after 12 hrs by Western blot analysis; assay type: cell-based; settings: PC-3
[11] = target: T1, Protein cereblon/Cyclin-dependent kinase 9 (Homo sapiens); test: Protac activity at CRBN/CDK9 in AR-negative human PC3 cells assessed as induction of CDK9 protein degradation at 50 nM after 12 hrs by Western blot analysis; assay type: cell-based; settings: PC-3; outline: as §1
[12] = target: T2, Protein cereblon/Cyclin-dependent kinase 2 (Homo sapiens); test: Protac activity at CRBN/CDK2 in AR-negative human PC3 cells assessed as induction of CDK2 protein degradation at 50 nM after 12 hrs by Western blot analysis; assay type: cell-based; settings: PC-3; outline: as §2
[13] = target: T2, Protein cereblon/Cyclin-dependent kinase 2 (Homo sapiens); test: Protac activity at CRBN/CDK2 in AR-negative human PC3 cells assessed as induction of CDK2 protein degradation at 30 uM after 12 hrs by Western blot analysis; assay type: cell-based; settings: PC-3; outline: as §2
[14] = target: T3, Protein cereblon/Cyclin-dependent kinase 2/Cyclin-dependent kinase 9; test: Protac activity at CRBN/CDK2/CDK9 in AR-negative human PC3 cells assessed as CDK2 degradation at 10 to 10^4 nM after 12 hrs by Western blot analysis; assay type: cell-based; settings: PC-3
[15] = target: T3, Protein cereblon/Cyclin-dependent kinase 2/Cyclin-dependent kinase 9; test: Protac activity at CRBN/CDK2/CDK9 in AR-negative human PC3 cells assessed as CDK9 degradation at 10 to 10^4 nM after 12 hrs by Western blot analysis; assay type: cell-based; settings: PC-3
[16] = target: T3, Protein cereblon/Cyclin-dependent kinase 2/Cyclin-dependent kinase 9; test: Protac activity at CRBN/CDK2/CDK9 in AR-negative human PC3 cells assessed as induction of CDK9 protein degradation at 30 uM after 12 hrs by Western blot analysis; assay type: cell-based; settings: PC-3; outline: as §2
[17] = target: T3, Protein cereblon/Cyclin-dependent kinase 2/Cyclin-dependent kinase 9; test: Protac activity at CRBN/CDK2/CDK9 in AR-negative human PC3 cells assessed as induction of CDK2 protein degradation at 5 uM after 12 hrs by Western blot analysis; assay type: cell-based; settings: PC-3; outline: as §2
[18] = target: T3, Protein cereblon/Cyclin-dependent kinase 2/Cyclin-dependent kinase 9; test: Protac activity at CRBN/CDK2/CDK9 in AR-negative human PC3 cells assessed as induction of CDK9 protein degradation at 5 uM after 12 hrs by Western blot analysis; assay type: cell-based; settings: PC-3; outline: as §2
[19] = target: T3, Protein cereblon/Cyclin-dependent kinase 2/Cyclin-dependent kinase 9; test: Protac activity at CRBN/CDK2/CDK9 in AR-negative human PC3 cells assessed as induction of CDK2 protein degradation after 24 hrs by Western blot analysis; assay type: cell-based; settings: PC-3
Outline: (§4)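 PC-3 cells exposed to a degrader concentration series, then immunoblotted for CDK2 and CDK9 versus β-tubulin. The figure legend gives 24 h exposure. DC50 taken as mean of 2 determinations from densitometry.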

[20] = target: T3, Protein cereblon/Cyclin-dependent kinase 2/Cyclin-dependent kinase 9; test: Protac activity at CRBN/CDK2/CDK9 in AR-negative human PC3 cells assessed as induction of CDK9 protein degradation after 24 hrs by Western blot analysis; assay type: cell-based; settings: PC-3; outline: as §4
[21] = target: T3, Protein cereblon/Cyclin-dependent kinase 2/Cyclin-dependent kinase 9; test: Protac activity at CRBN/CDK2/CDK9 in AR-negative human PC3 cells assessed as induction of CDK9 protein degradation at 1 uM after 12 hrs by Western blot analysis; assay type: cell-based; settings: PC-3; outline: as §2
[22] = target: T3, Protein cereblon/Cyclin-dependent kinase 2/Cyclin-dependent kinase 9; test: Protac activity at CRBN/CDK2/CDK9 in AR-negative human PC3 cells assessed as induction of CDK2 protein degradation at 1 uM after 12 hrs by Western blot analysis; assay type: cell-based; settings: PC-3; outline: as §2

T1 sequence (P50750 whole entry, looked up): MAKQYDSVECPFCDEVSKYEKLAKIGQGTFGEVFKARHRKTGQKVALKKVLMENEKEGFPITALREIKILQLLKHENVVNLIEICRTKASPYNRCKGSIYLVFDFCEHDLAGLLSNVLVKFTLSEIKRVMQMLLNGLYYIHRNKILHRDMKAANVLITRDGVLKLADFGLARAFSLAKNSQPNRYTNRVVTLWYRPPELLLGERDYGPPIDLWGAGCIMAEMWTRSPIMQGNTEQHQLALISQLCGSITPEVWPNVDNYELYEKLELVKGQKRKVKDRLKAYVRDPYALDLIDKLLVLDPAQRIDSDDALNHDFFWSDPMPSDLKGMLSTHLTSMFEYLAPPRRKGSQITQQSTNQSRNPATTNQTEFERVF
T1 sequence (Q96SW2 whole entry, looked up): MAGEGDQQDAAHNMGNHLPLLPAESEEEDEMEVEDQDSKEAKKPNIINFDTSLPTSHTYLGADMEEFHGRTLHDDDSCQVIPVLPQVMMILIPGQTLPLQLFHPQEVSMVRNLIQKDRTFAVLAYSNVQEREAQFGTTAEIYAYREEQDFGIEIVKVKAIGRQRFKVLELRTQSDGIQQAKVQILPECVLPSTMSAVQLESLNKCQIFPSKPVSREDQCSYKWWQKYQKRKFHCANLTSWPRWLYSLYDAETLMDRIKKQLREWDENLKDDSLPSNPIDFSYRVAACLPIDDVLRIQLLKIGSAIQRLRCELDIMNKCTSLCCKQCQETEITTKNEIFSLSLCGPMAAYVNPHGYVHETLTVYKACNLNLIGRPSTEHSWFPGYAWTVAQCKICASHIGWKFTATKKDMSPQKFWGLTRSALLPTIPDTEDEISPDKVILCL
Sequence of Protein cereblon/Cyclin-dependent kinase 5 (Homo sapiens) (Q00535 whole entry, looked up): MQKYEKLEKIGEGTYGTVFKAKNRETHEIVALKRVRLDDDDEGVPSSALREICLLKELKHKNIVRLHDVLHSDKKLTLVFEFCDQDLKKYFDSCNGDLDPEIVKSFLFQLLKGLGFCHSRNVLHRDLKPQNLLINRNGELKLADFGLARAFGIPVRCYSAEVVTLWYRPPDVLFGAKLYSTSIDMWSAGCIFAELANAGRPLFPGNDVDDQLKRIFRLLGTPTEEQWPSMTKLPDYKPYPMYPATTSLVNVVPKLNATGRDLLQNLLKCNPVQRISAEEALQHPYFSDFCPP
Sequence of Protein cereblon/Cyclin-dependent kinase 5 (Homo sapiens) (Q96SW2 whole entry, looked up): as the sequence (Q96SW2 whole entry, looked up) above

Activity [1]: Active
IC50 (PC-3): 8.03 µM
Activity [2]: Active
SMILES: O=C(CCC(=O)N1CCN(Cc2ccc(NC(=O)c3n[nH]cc3Nc3ncnc4[nH]ccc34)cc2)CC1)NCCNC(=O)COc1cccc2c1C(=O)N(C1CCC(=O)NC1=O)C2=O (centres undefined)

Activity [4]: inactive
Activity [11]: Active
Activity [12]: Active
Activity [13]: inactive
IC50 (PC-3): 1.38 µM
Activity [2]: Active
SMILES: O=C(CCC(=O)N1CCN(Cc2ccc(NC(=O)c3n[nH]cc3Nc3ncnc4[nH]ccc34)cc2)CC1)NCCCCNc1cccc2c1C(=O)N(C1CCC(=O)NC1=O)C2=O (centres undefined)

Activity [19]: inactive
Activity [20]: inactive
IC50 (PC-3): 7.3 µM
SMILES: O=C(CCC(=O)N1CCN(Cc2ccc(NC(=O)c3n[nH]cc3Nc3ncnc4[nH]ccc34)cc2)CC1)NCCCCCCNC(=O)COc1cccc2c1C(=O)N(C1CCC(=O)NC1=O)C2=O (centres undefined)

Activity [11]: Active
Activity [1]: Active
Activity [12]: Active
IC50 (PC-3): 3.54 µM
Activity [2]: Active
SMILES: O=C(COc1cccc2c1C(=O)N(C1CCC(=O)NC1=O)C2=O)NCCOCCOCC(=O)N1CCN(Cc2ccc(NC(=O)c3n[nH]cc3Nc3ncnc4[nH]ccc34)cc2)CC1 (centres undefined)

Activity [16]: Active
Activity [21]: Active
Activity [22]: Active
IC50 (PC-3): 2.21 µM
SMILES: O=C(COc1cccc2c1C(=O)N(C1CCC(=O)NC1=O)C2=O)NCCCC(=O)N1CCN(Cc2ccc(NC(=O)c3n[nH]cc3Nc3ncnc4[nH]ccc34)cc2)CC1 (centres undefined)

Second part, the molecule before the results:

SMILES: O=C(COc1cccc2c1C(=O)N(C1CCC(=O)NC1=O)C2=O)NCCOCCOCC(=O)N1CCC(NC(=O)c2n[nH]cc2NC(=O)c2c(Cl)cccc2Cl)CC1 (centres undefined)
Activity [3]: inactive
Activity [4]: Active
Activity [5]: inactive
Activity [1]: inactive
Activity [6]: inactive
Activity [7]: inactive
IC50 (PC-3): 0.84 µM
Activity [8]: Active
Activity [2]: Active

SMILES: O=C(CCC(=O)N1CCN(Cc2ccc(NC(=O)c3n[nH]cc3Nc3ncnc4[nH]ccc34)cc2)CC1)NCCNc1ccc2c(c1)C(=O)N(C1CCC(=O)NC1=O)C2=O (centres undefined)
Activity [9]: Active
Activity [10]: Active

SMILES: CN1C(=O)CCC(N2C(=O)c3cccc(NCCNC(=O)CCC(=O)N4CCN(Cc5ccc(NC(=O)c6n[nH]cc6Nc6ncnc7[nH]ccc67)cc5)CC4)c3C2=O)C1=O (centres undefined)
Activity [14]: inactive
Activity [15]: inactive

SMILES: O=C(COc1cccc2c1C(=O)N(C1CCC(=O)NC1=O)C2=O)NCCCCCC(=O)N1CCC(NC(=O)c2n[nH]cc2NC(=O)c2c(Cl)cccc2Cl)CC1 (centres undefined)
Activity [4]: Active
Activity [1]: inactive
Activity [6]: inactive
Activity [16]: Active
Activity [17]: Active
Activity [18]: Active

SMILES: O=C(CCC(=O)N1CCC(NC(=O)c2n[nH]cc2NC(=O)c2c(Cl)cccc2Cl)CC1)NCCCCCCNc1cccc2c1C(=O)N(C1CCC(=O)NC1=O)C2=O (centres undefined)
IC50 (PC-3): 14.6 µM

SMILES: O=C(CCC(=O)N1CCN(Cc2ccc(NC(=O)c3n[nH]cc3Nc3ncnc4[nH]ccc34)cc2)CC1)NCCCOCCOCCOCCCNC(=O)COc1cccc2c1C(=O)N(C1CCC(=O)NC1=O)C2=O (centres undefined)
Activity [19]: inactive
Activity [20]: inactive
IC50 (PC-3): 18.3 µM
